Hits are enriched below; roughly 2.3% of the tested compounds scored in any of these assays.
Pyk2 oligo antag: antagonists of Pyk2 self-association, primary screen, Q293 cells, FERM NanoBiT luminescence, HTS. z-score (the deposit names both 25 µM and 10 µM). Protein-tyrosine kinase 2-beta (Homo sapiens), Q14289. stronger effect = lower value. actives 0.83% (n = 99,000);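 active = Z-score of -3 or lower, scaled per plate to the spread of control and sample wells; inactive = z-score above -3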;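 also: negative z-score means lost luminescence so less FERM oligomerization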
CD11b adhes inh: inhibitors of CD11b/CD18 adhesion to fibrinogen, primary screen, K562 cells, luminescence; AID 1497, 2009; ATPlite luminescence; Mn2+ added to activate the integrin; Integrin beta-2 (Homo sapiens) + Integrin alpha-M (Homo sapiens), P05107+P11215; inhibition, % at 10 µM; actives 0.54% (n = 93,000);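 active = primary inhibition of 50% or more at 10 µM, then 40% or more on retest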
Target sequence (P05107 whole entry, looked up, other chains not shown): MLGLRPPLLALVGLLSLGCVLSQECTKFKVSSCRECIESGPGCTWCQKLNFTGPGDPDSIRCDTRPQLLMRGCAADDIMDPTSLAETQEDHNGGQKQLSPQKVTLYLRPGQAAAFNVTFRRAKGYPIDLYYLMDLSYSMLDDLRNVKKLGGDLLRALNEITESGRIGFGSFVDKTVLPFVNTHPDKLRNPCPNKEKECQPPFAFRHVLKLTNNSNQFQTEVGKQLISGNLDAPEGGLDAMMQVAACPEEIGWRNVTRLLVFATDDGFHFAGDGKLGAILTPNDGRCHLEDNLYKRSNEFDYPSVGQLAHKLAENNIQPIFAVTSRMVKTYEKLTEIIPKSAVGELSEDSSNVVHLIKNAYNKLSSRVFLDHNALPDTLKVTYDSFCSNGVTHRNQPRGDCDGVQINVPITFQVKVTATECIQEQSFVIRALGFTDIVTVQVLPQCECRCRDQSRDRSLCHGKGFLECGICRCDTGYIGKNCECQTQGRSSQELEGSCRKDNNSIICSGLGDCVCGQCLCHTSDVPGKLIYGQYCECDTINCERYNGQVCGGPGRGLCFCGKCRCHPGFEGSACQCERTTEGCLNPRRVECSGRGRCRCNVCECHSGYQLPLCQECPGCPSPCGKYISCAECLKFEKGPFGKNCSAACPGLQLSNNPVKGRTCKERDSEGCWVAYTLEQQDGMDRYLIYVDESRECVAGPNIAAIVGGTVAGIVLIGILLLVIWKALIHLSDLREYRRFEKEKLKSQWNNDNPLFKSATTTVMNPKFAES
Mac1 fbg enh: enhancers of CD11b/CD18 adhesion to fibrinogen, primary screen, K562 cells, luminescence; ATPlite luminescence; activation, % at 10 µM; actives 0.07% (n = 93,000); AID 1499, 2009;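 active = 10 µM primary screen giving 50% or more activity, confirmed by 40% or more on retest at that dose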
tolC growth inh: growth inhibitors of E. coli tolC mutant, primary screen, strain BW25113 ΔtolC::kan, 384-well. growth inhibition, % at 10 µM (by protocol). OD615. actives 2.2% (n = 65,000). AID 573, 2007;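 active = growth inhibition at or above a cutoff equal to the mean over every tested compound plus 3 SD, cut at about 60% in these data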;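 also: growth measured after 20 h incubation at 37 °C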
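Signal: optical density read at 615 nm; Assay system: E. coli ΔtolC::kan strain BW25113; Times: 20 h incubation with compound, 37 °C; Dosing: 10 µM final, single dose.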
E coli WT exp: growth inhibitors of wild-type E. coli, primary screen, strain BW25113, expanded library, OD600; OD600 absorbance; growth inhibition, % at 100 µM; actives 0.15% (n = 98,000);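 active = growth inhibition above about 50% at one test dose, limit read from the data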;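 also: growth measured after 20 h incubation at 37 °C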
An asterisk follows results filed as active; x = no result given.

SMILES	Pyk2 oligo antag	CD11b adhes inh	Mac1 fbg enh	tolC growth inh	E coli WT exp
Cc1nc(-c2cccc(S(=O)(=O)N3CC(C)CC(C)C3)c2)cs1 (stereo unspecified)	-3.04*	3.8	0.3	x	11.0
O=C(c1ccc(Cl)cc1)N1CCCC(c2ccccc2)=N1	-1.23	x	x	x	2.0
Cc1ccc2[nH]c(=O)c(CN(Cc3nnnn3Cc3ccccc3)C3CCCC3)cc2c1	0.1	-8.8	-2.0	74.5*	-4.0
Cc1ccc(C(=O)c2coc3c2C(=O)C(=O)c2ccccc2-3)cc1	-2.43	-30.2	-1.2	x	-11.0
Cc1ccc(-c2nc(N/N=C/c3cccnc3)c3ccccc3n2)cc1	-2.92	94.8*	-8.2	x	-5.0
CCc1nnc(NC(=O)C2CCCN2C(=O)NC2CCCCC2)s1 (stereo unspecified)	-0.47	10.5	-3.6	-11.2	-3.0
COc1ccc(NC(=O)c2cc3c(-c4ccc(OC)c(OC)c4)nn(C)c3s2)cc1OC	-3.02*	-27.0	6.3	x	-11.0
Cc1cccc(NC(=O)c2cc3ccccc3o2)c1	0.63	x	x	15.9	11.0
Cc1noc(C)c1CSCC(=O)N1CCN(c2ccc(F)cc2)CC1	1.55	21.6	0.0	-4.0	2.0
CCOC(=O)N1CCC(NC2CCCCCCC2)CC1	0.4	22.4	-2.8	-7.4	5.0
CCCCOCCCn1c(-c2ccco2)nc2nc3ccccc3nc21	0.3	-5.7	-4.1	43.3	6.0
COc1ccc(N(CC(=O)Nc2ccc(C)c(C)c2)S(=O)(=O)c2c(C)n[nH]c2C)cc1	-3.28*	-7.8	6.1	19.1	3.0
COc1ccccc1C1CC(c2ccc(Cl)cc2)Nc2ncnn21 (stereo unspecified)	-0.04	3.3	-3.5	60.4*	10.0
O=C(N1CCN(c2ccccc2F)CC1)C12CC3CC(CC(C3)C1)C2	-0.54	-24.7	-1.5	88.9*	10.0
Cc1ccccc1Oc1cccc(C(=O)/C(C#N)=C/N(C)C)c1	2.84	-5.2	-0.7	x	5.0
Cc1ccccc1CSCC(Nc1ccc(C(=O)O)cc1[N+](=O)[O-])C(=O)O (stereo unspecified)	-0.7	10.1	-3.9	x	-3.0
CC1(C)C(=O)OC(c2ccccc2)C2(CCCC2)C1=O (stereo unspecified)	-0.33	-14.7	-1.1	x	-1.0
c1ccc(-c2nn3c(-c4ccncc4)nnc3s2)nc1	x	x	x	13.5	x
CCOc1ccc(NS(=O)(=O)c2ccc(NS(=O)(=O)c3ccccc3)cc2)cc1	-0.58	-16.0	-5.4	x	2.0
O=C(NC1(C(F)(F)F)C(=O)Nc2c1c(=O)[nH]c(=O)n2Cc1ccco1)C1CCCCC1 (stereo unspecified)	-0.56	-4.4	-4.3	-1.1	0.0
Cc1ccc2[nH]c(=O)c(CN(Cc3ccc4c(c3)OCO4)Cc3nnnn3C3CCCC3)cc2c1	0.42	8.9	-4.4	62.0*	-8.0
Cc1ccc(S(=O)(=O)NCC(=O)NCc2ccncc2)cc1	-0.99	x	x	x	x
Cc1ccc(C(=O)c2c(C)oc3c2C(=O)C(=O)c2ccccc2-3)cc1	-3.78*	x	x	x	-4.0
CN(CC(=O)Nc1ccc(F)c(F)c1F)C(=O)/C=C/c1ccc(Cl)cc1	x	-0.6	1.2	x	x
O=C(N1CCN(c2ccc(F)cc2)CC1)C12CC3CC(CC(C3)C1)C2	0.08	6.9	26.3	3.1	4.0
SMILES	Pyk2 oligo antag	CD11b adhes inh	Mac1 fbg enh	tolC growth inh	E coli WT exp
CCCc1nnc(NC(=O)c2c(O)c3cccc4c3n(c2=O)CC4)s1	x	92.6*	37.6	17.7	x
Cc1cccc(N2CCN(C(=O)C34CC5CC(CC(C5)C3)C4)CC2)c1C	-1.75	-7.8	1.3	63.4*	-6.0
CC(CCc1ccccc1)NC(=O)COC(=O)C12CC3CC(CC(Br)(C3)C1)C2 (stereo unspecified)	x	13.3	5.7	x	x
CCc1ccccc1N1C(=O)c2cccc3c(N4CCOCC4)c([N+](=O)[O-])cc(c23)C1=O	-3.03*	x	x	x	2.0
CCNC(=O)NC(=O)COC(=O)c1ccccc1SCC(=O)NC(=O)NCC	0.02	86.0	2.7	11.4	-7.0
CN(Cc1cccs1)c1ncnc2sccc12	0.41	88.6*	-7.5	12.9	11.0
COc1cc(-c2nnc(-c3ccco3)o2)ccc1OCc1ccccc1	-0.95	x	x	96.1*	-12.0
O=C(Nc1ccc(Cl)c(C(F)(F)F)c1)c1ccco1	-1.15	16.7	-3.0	98.3*	30.0
CC1CC(N(C(=O)c2ccccc2Cl)c2ccccc2)c2ccccc2N1 (stereo unspecified)	-3.65*	-5.0	-4.3	x	-7.0
CCOc1ccc(S(=O)(=O)Nc2cc(Cl)ccc2O)cc1	-0.13	x	x	67.4*	33.0
CN(C)S(=O)(=O)N(Cc1ccc(Br)cc1)c1ccccc1	1.11	x	x	88.2*	8.0
O=C(Cn1c2ccccc2c(=O)c2ccccc21)N/N=C/c1cc([N+](=O)[O-])ccc1N1CCCCCC1	-0.78	-9.3	107.4*	x	-6.0
O=C(Nc1ccccc1)C1CCN(C(=O)c2ccccc2)CC1	0.88	-10.5	-3.2	x	-4.0
Cc1[nH]nc(-c2ccc(O)cc2O)c1Oc1ccccc1	-2.37	49.3	-3.4	4.5	15.0
CC(C)Cn1c(=O)c(C(=O)Nc2cnccn2)c(O)c2ccccc21	4.11	4.4	2.2	100.0*	-9.0
Cn1c(=O)n(Cc2ccccc2)c(=O)c2c1nc1n2CCCN1Cc1ccccc1	-1.15	4.5	-2.0	62.2*	9.0
CCn1cc(C(=O)OCc2ccccc2)c(=O)c2ccc(C)nc21	-0.04	-11.9	-0.3	56.5	31.0
COc1ccc(Cl)cc1C(=O)NNC(=S)NC(=O)c1cc(-c2ccccc2)nc2ccccc12	-0.05	16.1	62.4*	x	-10.0
CC1CCN(C(=O)CSc2nnc(-c3cc4ccccc4cc3O)n2Cc2ccco2)CC1	0.64	4.4	-0.1	25.8	-2.0
O=C(N/N=C/C1CCCCC1)c1ccccn1	-0.74	11.9	2.3	x	0.0
COCCn1c(C)cc(C2=NNC(=Nc3ccccc3)SC2)c1C	0.94	39.0	-2.8	x	-7.0
OC1(c2ccc(OC(F)F)cc2)CSC(=Nc2cccnc2)N1C1CC1 (stereo unspecified)	0.16	x	x	x	15.0
CCOC(=O)c1cnc2c(OC)cccc2c1Nc1ccc2c(c1)OCCO2	x	-4.6	0.3	x	x
CSc1ccc(CNc2cccc3ccccc23)cc1	-4.33*	7.0	-1.3	x	2.0
CCN1C=CC(=C2C(=O)c3ccccc3C2=O)C=C1	-0.5	x	x	-15.1	0.0
CC(/C=N\Nc1nnc2c(n1)[nH]c1c(C)cccc12)=C\c1ccco1	0.69	-3.7	2.5	x	1.0
c1ccc(-c2nc(N3CCOCC3)c3ccccc3n2)nc1	1.86	-20.0	-1.3	10.6	3.0
CCCOC(=O)c1ccc(Oc2c(-c3ccc(O)cc3O)n[nH]c2C)cc1	-2.13	45.3	-6.0	100.0*	15.0

Bioassay records (PubChem BioAssay)
